According to ChEMBL document CHEMBL2150941, “Cytotoxic iridoids from the roots of Patrinia scabra” (J Nat Prod, 2012):

Assays:
HeLa = test: Cytotoxicity against human HeLa cells after 48 hrs by MTT assay; assay type: functional, cell-based
Method in brief: (§1)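 Cells kept in DMEM with 10% FBS, penicillin and streptomycin at 37 °C, 5% CO2. Seeded at 2 × 10^4 cells/well, allowed to adhere for 24 h, then exposed for 48 h to graded compound concentrations […], with 5-fluorouracil as positive control. MTT (5 mg/mL stock) added for 4 h at 37 °C, formazan dissolved in DMSO, read at 570 nm. IC50 is the mean of three independent experiments run in duplicate.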

[1] = Cytotoxicity against human MNK45 cells after 48 hrs by MTT assay; assay type: functional, cell-based; details: MNK45, 48 h; method in brief: as §1

SMILES	IC50 (HeLa)	IC50 [1]
COC(=O)C1=CO[C@@H](O[C@@H]2O[C@H](CO)[C@@H](O)[C@H](O)[C@H]2O)[C@@H]2[C@H](C)O[C@@H](OC)C[C@H]12	> 50 µM	> 50 µM
C[C@@H]1[C@H]2OC[C@@H]3[C@@H]1C[C@H](O)[C@@]3(C)O2	> 50 µM	> 50 µM
C[C@H]1[C@H]2OC[C@@H]3[C@@H]1C[C@H](O)[C@@]3(C)O2	> 50 µM	> 50 µM
COC(=O)C1=CO[C@@H](O[C@@H]2O[C@H](CO)[C@@H](O)[C@H](O)[C@H]2O)[C@@H]2[C@H](C)O[C@H](OC)C[C@H]12	> 50 µM	> 50 µM
COC(=O)C1=CO[C@@H](O[C@@H]2O[C@H](CO)[C@@H](O)[C@H](O)[C@H]2O)[C@@H]2[C@H](C)O[C@H](O)C[C@H]12	> 50 µM	> 50 µM
O=c1[nH]cc(F)c(=O)[nH]1 [FLUOROURACIL]	9.5 µM	12 µM
C[C@@H]1C(=O)OC[C@H]2[C@@H]1C[C@H](O)[C@@]2(C)O [ISOPATRISCABROL]	24.5 µM	> 50 µM
C=C1COC(=O)[C@H]2[C@@H]1C[C@H](O)[C@@]2(C)O [JATAMANIN A]	> 50 µM	> 50 µM
COC(=O)C1=CO[C@@H](O[C@@H]2O[C@H](CO)[C@@H](O)[C@H](O)[C@H]2O)[C@@H]2[C@H](C)O[C@@H](O)C[C@H]12 [MORRONISIDE]	> 50 µM	> 50 µM
C=C(CO)[C@H]1C[C@H](OC(=O)CC(C)C)[C@@](C)(O)[C@H]1CO[C@@H]1O[C@H](CO)[C@@H](O)[C@H](O)[C@H]1O [PATRINIOSIDE]	> 50 µM	23.8 µM
C[C@@H]1C[C@@H]2OC=C(C=O)[C@@H]2[C@@H]1CO[C@@H]1O[C@H](CO)[C@@H](O)[C@H](O)[C@H]1O [PATRIRIDOSIDE D]	> 50 µM	15.6 µM
C[C@H]1C(=O)OC[C@H]2[C@@H]1CC[C@@]2(C)O[C@@H]1O[C@H](CO)[C@@H](O)[C@H](O)[C@H]1O [PATRIRIDOSIDE E]	> 50 µM	> 50 µM
C[C@H]1[C@H]2C[C@H](O)[C@@](C)(O[C@@H]3O[C@H](CO)[C@@H](O)[C@H](O)[C@H]3O)[C@H]2CO[C@@H]1O [PATRIRIDOSIDE F]	> 50 µM	> 50 µM
C=C1CO[C@]2(CO[C@@H]3O[C@H](CO)[C@@H](O)[C@H](O)[C@H]3O)C(C)=CC[C@H]12 [PATRIRIDOSIDE G]	> 50 µM	8.7 µM
C=C1CO[C@]2(CO[C@@H]3O[C@H](CO[C@@H]4OC[C@](O)(CO)[C@H]4O)[C@@H](O)[C@H](O)[C@H]3O)C(C)=CC[C@H]12 [PATRIRIDOSIDE H]	> 50 µM	9.4 µM
CC1=CC[C@@H]2[C@H](C)CO[C@]12CO[C@@H]1O[C@H](CO[C@@H]2OC[C@](O)(CO)[C@H]2O)[C@@H](O)[C@H](O)[C@H]1O [PATRIRIDOSIDE I]	> 50 µM	30.9 µM
C[C@H]1C(=O)OC[C@H]2[C@@H]1C[C@H](O)[C@@]2(C)O [PATRISCABROL]	> 50 µM	> 50 µM
C[C@H]1C(=O)OC[C@H]2[C@@H]1C[C@H](O[C@@H]1O[C@H](CO)[C@@H](O)[C@H](O)[C@H]1O)[C@@]2(C)O [PATRISCABROSIDE I]	> 50 µM	> 50 µM
C[C@H]1C(=O)OC[C@H]2[C@@H]1CC[C@@]2(C)O [SCABROL A]	> 50 µM	> 50 µM
C=C[C@H]1[C@H](O[C@@H]2O[C@H](CO)[C@@H](O)[C@H](O)[C@H]2O)OC=C2C(=O)OCC[C@H]21 [SWEROSIDE]	> 50 µM	11.2 µM
